According to the M2OR odorant receptor database:

Key:
Conditions in all cases: stereoisomer not certain
UniProt L7N210 = molecular target: T1, UniProt L7N210
T1 sequence (whole entry): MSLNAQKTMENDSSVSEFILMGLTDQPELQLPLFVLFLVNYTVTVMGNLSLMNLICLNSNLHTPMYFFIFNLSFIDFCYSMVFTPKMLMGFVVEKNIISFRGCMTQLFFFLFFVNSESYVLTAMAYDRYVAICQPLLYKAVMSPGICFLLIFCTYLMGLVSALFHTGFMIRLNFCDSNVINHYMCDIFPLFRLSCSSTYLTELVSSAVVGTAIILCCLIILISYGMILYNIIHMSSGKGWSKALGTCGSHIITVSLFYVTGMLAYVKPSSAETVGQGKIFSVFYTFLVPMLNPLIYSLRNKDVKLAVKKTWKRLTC
In short: (§1)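 Assay methods differ from source to source, frequently being transient luciferase assays in mammalian cell lines. For each receptor–molecule pair, the label responsive (active) applies when the original authors judged the measured signal statistically different from baseline, and non-responsive (inactive) applies otherwise.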

UniProt Q3KPB0 = molecular target: T2, UniProt Q3KPB0
T2 sequence (whole entry): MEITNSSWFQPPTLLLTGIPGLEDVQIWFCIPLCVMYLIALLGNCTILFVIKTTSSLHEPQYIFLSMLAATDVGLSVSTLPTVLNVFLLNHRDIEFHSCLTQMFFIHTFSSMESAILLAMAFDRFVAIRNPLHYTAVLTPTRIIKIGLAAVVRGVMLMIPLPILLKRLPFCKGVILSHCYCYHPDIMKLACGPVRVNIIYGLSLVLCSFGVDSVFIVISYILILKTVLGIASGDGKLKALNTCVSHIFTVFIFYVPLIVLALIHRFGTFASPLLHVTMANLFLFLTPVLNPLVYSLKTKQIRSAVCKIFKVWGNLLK
In short: as §1

UniProt Q3U0P3 = molecular target: T3, UniProt Q3U0P3
T3 sequence (whole entry): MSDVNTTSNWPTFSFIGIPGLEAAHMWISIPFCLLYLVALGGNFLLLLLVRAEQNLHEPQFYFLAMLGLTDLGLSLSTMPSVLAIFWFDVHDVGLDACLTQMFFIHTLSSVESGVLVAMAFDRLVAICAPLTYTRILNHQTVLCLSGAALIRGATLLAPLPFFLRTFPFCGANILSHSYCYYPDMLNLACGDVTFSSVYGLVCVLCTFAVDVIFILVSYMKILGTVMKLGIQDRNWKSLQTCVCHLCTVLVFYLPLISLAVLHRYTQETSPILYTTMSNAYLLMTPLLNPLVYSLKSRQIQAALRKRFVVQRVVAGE
In short: as §1

UniProt Q7TQU8 = molecular target: T4, UniProt Q7TQU8
T4 sequence (whole entry): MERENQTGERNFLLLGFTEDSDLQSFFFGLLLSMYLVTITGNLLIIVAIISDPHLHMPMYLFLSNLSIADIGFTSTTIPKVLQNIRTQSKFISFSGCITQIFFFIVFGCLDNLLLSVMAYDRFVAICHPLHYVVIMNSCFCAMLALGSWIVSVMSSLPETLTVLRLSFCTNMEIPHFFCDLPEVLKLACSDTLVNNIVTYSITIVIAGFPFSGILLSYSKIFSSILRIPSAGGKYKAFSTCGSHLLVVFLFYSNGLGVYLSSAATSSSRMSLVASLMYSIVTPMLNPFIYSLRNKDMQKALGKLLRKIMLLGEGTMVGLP
In short: as §1

UniProt Q7TR79 = molecular target: T5, UniProt Q7TR79
T5 sequence (whole entry): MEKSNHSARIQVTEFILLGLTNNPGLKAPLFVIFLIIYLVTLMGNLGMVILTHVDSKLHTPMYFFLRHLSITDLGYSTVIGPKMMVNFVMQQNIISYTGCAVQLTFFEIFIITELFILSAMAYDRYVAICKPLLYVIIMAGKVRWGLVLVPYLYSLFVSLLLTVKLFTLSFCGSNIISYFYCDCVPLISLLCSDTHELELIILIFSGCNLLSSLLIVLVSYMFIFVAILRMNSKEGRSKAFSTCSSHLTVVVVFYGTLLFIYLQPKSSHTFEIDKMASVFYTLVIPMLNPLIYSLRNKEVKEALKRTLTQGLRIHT
In short: as §1

UniProt Q7TQV4 = molecular target: T6, UniProt Q7TQV4
T6 sequence (whole entry): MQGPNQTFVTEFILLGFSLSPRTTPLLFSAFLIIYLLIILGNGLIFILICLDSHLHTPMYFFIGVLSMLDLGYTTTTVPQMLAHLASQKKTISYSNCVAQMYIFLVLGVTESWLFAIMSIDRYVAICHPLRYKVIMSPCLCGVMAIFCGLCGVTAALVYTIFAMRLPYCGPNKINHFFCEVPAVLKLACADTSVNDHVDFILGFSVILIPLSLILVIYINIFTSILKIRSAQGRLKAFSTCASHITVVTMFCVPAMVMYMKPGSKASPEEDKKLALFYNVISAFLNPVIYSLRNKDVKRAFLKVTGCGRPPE
In short: as §1

UniProt Q7TR71 = molecular target: T7, UniProt Q7TR71
T7 sequence (whole entry): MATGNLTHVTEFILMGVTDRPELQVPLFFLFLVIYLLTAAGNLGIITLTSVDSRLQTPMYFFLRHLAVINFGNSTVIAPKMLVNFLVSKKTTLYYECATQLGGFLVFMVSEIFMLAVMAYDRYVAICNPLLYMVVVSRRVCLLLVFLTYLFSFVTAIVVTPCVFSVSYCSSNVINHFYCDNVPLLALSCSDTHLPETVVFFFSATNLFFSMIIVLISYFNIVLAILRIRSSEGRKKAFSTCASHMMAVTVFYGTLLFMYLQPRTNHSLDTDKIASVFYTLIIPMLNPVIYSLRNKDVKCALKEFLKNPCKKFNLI
In short: as §1

UniProt Q7TRA3 = molecular target: T8, UniProt Q7TRA3
T8 sequence (whole entry): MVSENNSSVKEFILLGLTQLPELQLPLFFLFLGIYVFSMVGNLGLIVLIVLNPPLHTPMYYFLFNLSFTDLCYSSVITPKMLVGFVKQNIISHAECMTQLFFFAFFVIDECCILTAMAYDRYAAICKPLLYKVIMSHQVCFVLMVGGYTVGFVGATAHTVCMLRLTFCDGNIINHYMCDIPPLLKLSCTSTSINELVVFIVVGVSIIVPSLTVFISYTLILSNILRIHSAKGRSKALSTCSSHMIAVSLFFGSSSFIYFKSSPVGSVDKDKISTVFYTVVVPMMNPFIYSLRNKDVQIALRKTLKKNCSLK
In short: as §1

UniProt Q7TRE4 = molecular target: T9, UniProt Q7TRE4
T9 sequence (whole entry): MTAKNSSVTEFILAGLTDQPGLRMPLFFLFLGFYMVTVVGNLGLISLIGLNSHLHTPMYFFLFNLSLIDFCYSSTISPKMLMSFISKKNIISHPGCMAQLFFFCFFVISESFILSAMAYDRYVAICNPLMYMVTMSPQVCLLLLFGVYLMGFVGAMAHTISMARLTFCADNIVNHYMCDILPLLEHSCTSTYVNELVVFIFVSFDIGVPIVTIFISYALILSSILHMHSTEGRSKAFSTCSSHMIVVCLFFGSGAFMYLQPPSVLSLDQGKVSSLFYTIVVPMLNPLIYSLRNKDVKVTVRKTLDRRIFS
In short: as §1

UniProt Q7TRM0 = molecular target: UniProt Q7TRM0
In short: as §1

Measured: odorant receptor agonist call

Chain of UniProt Q7TRM0 (Q7TRM0 as listed by the source): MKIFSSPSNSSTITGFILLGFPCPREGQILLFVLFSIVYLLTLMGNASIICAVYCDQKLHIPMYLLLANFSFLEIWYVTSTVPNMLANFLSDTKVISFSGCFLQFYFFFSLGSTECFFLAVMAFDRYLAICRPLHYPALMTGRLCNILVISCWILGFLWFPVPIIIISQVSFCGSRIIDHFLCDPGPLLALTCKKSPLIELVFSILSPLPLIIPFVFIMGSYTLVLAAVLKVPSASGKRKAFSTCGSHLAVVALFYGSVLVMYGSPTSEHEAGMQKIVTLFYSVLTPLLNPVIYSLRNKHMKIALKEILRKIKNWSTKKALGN

C=C(C)C1CC=C(C=O)CC1 (centres undefined)
inactive: UniProt Q3KPB0 | UniProt Q3U0P3 | UniProt Q7TQU8 | UniProt Q7TR79
active: UniProt L7N210

C=CCc1ccccc1
inactive: UniProt L7N210 | UniProt Q7TQV4 | UniProt Q7TR71 | UniProt Q7TRA3 | UniProt Q7TRE4

O=c1cc(O)c2ccccc2o1
not listed: UniProt Q7TRM0
inactive: all other assays above

CCCCCCC(Br)C(=O)O (centres undefined)
inactive: UniProt L7N210 | UniProt Q3KPB0 | UniProt Q3U0P3 | UniProt Q7TQU8 | UniProt Q7TR79

COc1ccc(C=O)cc1
inactive: UniProt Q3KPB0 | UniProt Q3U0P3 | UniProt Q7TQU8 | UniProt Q7TR79
active: UniProt L7N210

CSSC
inactive: UniProt L7N210 | UniProt Q3KPB0 | UniProt Q3U0P3 | UniProt Q7TQU8 | UniProt Q7TR79

O=C(O)CCCCCCCBr
inactive: UniProt Q7TRM0

CCCCC(Br)C(=O)O (centres undefined)
inactive: UniProt Q3KPB0 | UniProt Q3U0P3 | UniProt Q7TQU8 | UniProt Q7TR79
active: UniProt L7N210

Oc1ccccc1Br
inactive: UniProt L7N210 | UniProt Q3KPB0 | UniProt Q3U0P3 | UniProt Q7TQU8 | UniProt Q7TR79

C=CCOC(=O)Cc1ccccc1
not listed: UniProt Q7TRM0
inactive: all other assays above

OCc1ccc2c(c1)OCO2
inactive: UniProt L7N210 | UniProt Q3KPB0 | UniProt Q3U0P3 | UniProt Q7TQU8 | UniProt Q7TR79

CC(C=O)Cc1ccc2c(c1)OCO2 (centres undefined)
inactive: UniProt Q3KPB0 | UniProt Q3U0P3 | UniProt Q7TQU8 | UniProt Q7TR79
active: UniProt L7N210

O=Cc1ccccc1
inactive: UniProt L7N210 | UniProt Q3KPB0 | UniProt Q3U0P3 | UniProt Q7TQU8 | UniProt Q7TR79

CCC1CCC(=O)O1 (centres undefined)
inactive: UniProt L7N210 | UniProt Q7TRA3 | UniProt Q7TRE4
active: UniProt Q7TQV4 | UniProt Q7TR71

O=Cc1ccc2c(c1)OCO2
active: UniProt L7N210
inactive: UniProt Q3KPB0 | UniProt Q3U0P3 | UniProt Q7TQU8 | UniProt Q7TR79

O=CC=Cc1ccccc1
inactive: UniProt L7N210 | UniProt Q3KPB0 | UniProt Q3U0P3 | UniProt Q7TQU8 | UniProt Q7TR79

Cc1ccc(OC(=O)Cc2ccccc2)cc1
inactive: UniProt L7N210 | UniProt Q3KPB0 | UniProt Q3U0P3 | UniProt Q7TQU8 | UniProt Q7TR79
